Laboratory results reported in ChEMBL document CHEMBL4261638, “Synthesis and in vitro evaluation of diverse heterocyclic diphenolic compounds as inhibitors of DYRK1A” (Bioorg Med Chem, 2018).

Molecular target: Dual specificity tyrosine-phosphorylation-regulated kinase 1A (Homo sapiens) (UniProt Q13627)
Experiment: Inhibition of N-terminal His-tagged human Dyrk1A (126 to 490 residues) expressed in Escherichia coli BL21 (DE3) cells at 1 uM using Woodtide as substrate assessed as remaining enzyme activity after 10 mins in presence of [gamma-32P]-ATP by microbeta scintillation counting method
Procedure, shortened: (§1)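 Recombinant DYRK1A kinase assay with Woodtide as the peptide substrate and ATP at 100 μM. Each compound was tested at two concentrations, 1 μM and 10 μM. Results are given as the percentage of DYRK1A activity remaining relative to the uninhibited enzyme.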

SMILES	Activity
Oc1ccc(-c2ccnc(-c3cc(-c4ccc(O)cc4)n[nH]3)c2)cc1	64%
Oc1ccc(-c2cnc3nccc(-c4ccc(O)cc4)c3c2)cc1	67%
CC(=O)Nc1nc2ccc(-c3ccc(O)cc3)cc2n1-c1ccc(O)cc1	106%
O=C(Nc1cccc(O)c1)c1cncc2nnc(-c3ccc(O)cc3)n12	104%
Oc1ccc2c(c1)CNc1cc(O)ccc1N2	104%
Nc1nc2ccc(-c3ccc(O)cc3)cc2n1-c1ccc(O)cc1	74%
Oc1ccc(-c2nc[nH]c2-c2ccc(O)cc2)cc1	100%

Other lines, results leading:

Activity	SMILES
3.3%	Oc1ccc(-c2cnc3[nH]cc(-c4ccc(O)cc4)c3c2)cc1
99%	O=C(Nc1ccc(O)cc1)c1cncc2nnc(-c3ccc(O)cc3)n12
94%	Oc1ccc(-c2nnc3cncc(OCCc4cccc(O)c4)n23)cc1
90%	Oc1ccc(-c2ccnc(-c3cc(-c4ccc(O)cc4)ccn3)c2)cc1
94%	Oc1ccc(CCOc2cncc3nnc(-c4ccc(O)cc4)n23)cc1
110%	Oc1ccc(-c2ccc(-c3cc(-c4ccc(O)cc4)n[nH]3)nc2)cc1

Molecular target: Dual specificity tyrosine-phosphorylation-regulated kinase 1A (Homo sapiens) (UniProt Q13627)
Experiment: Inhibition of N-terminal His-tagged human Dyrk1A (126 to 490 residues) expressed in Escherichia coli BL21 (DE3) cells at 10 uM using Woodtide as substrate assessed as remaining enzyme activity after 10 mins in presence of [gamma-32P]-ATP by microbeta scintillation counting method
Procedure, shortened: as §1

SMILES	Activity
Oc1ccc(-c2ccnc(-c3cc(-c4ccc(O)cc4)n[nH]3)c2)cc1	9%
Oc1ccc(-c2cnc3nccc(-c4ccc(O)cc4)c3c2)cc1	30%
CC(=O)Nc1nc2ccc(-c3ccc(O)cc3)cc2n1-c1ccc(O)cc1	107%
O=C(Nc1cccc(O)c1)c1cncc2nnc(-c3ccc(O)cc3)n12	102%
Oc1ccc2c(c1)CNc1cc(O)ccc1N2	113%
Nc1nc2ccc(-c3ccc(O)cc3)cc2n1-c1ccc(O)cc1	43%
Oc1ccc(-c2nc[nH]c2-c2ccc(O)cc2)cc1	79%

Next, values leading:

Activity	SMILES
3.3%	Oc1ccc(-c2cnc3[nH]cc(-c4ccc(O)cc4)c3c2)cc1
99%	O=C(Nc1ccc(O)cc1)c1cncc2nnc(-c3ccc(O)cc3)n12
91%	Oc1ccc(-c2nnc3cncc(OCCc4cccc(O)c4)n23)cc1
83%	Oc1ccc(-c2ccnc(-c3cc(-c4ccc(O)cc4)ccn3)c2)cc1
99%	Oc1ccc(CCOc2cncc3nnc(-c4ccc(O)cc4)n23)cc1
98%	Oc1ccc(-c2ccc(-c3cc(-c4ccc(O)cc4)n[nH]3)nc2)cc1
